Source: ChEMBL document CHEMBL1765010, “Reversible competitive α-ketoheterocycle inhibitors of fatty acid amide hydrolase containing additional conformational constraints in the acyl side chain: orally active, long-acting analgesics” (J Med Chem, 2011)

Molecular target: not listed separately
Assay: Inhibition of full-length human FAAH expressed in COS-7 cells assessed as [14C]-labeled oleamide to oleic acid conversion
Assay type: cell-based
Method in brief: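 Substrate 20 μM 14C-oleamide; three inhibitor concentrations. Reaction stopped in 0.1 N HCl at three time points, extracted with EtOAc and read by TLC.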

`O=C(c1ncco1)C1CCc2cc(OCc3ccccc3)ccc2C1` (racemic) and `O=C(c1ncco1)C1Cc2ccc(OCc3ccccc3)cc2C1` (racemic) cannot be ordered by Ki: greater than 10 µM for the first, greater than 0.024 µM for the second.

`COC(=O)c1cccc(-c2cnc(C(=O)C3CCc4cc(OCc5ccccc5)ccc4C3)o2)n1` (racemic) and `COC(=O)c1cccc(-c2cnc(C(=O)C3Cc4ccc(OCc5ccccc5)cc4C3)o2)n1` (racemic) cannot be ordered by Ki: greater than 10 µM for the first, greater than 10 µM for the second.

Molecular target: T1, Fatty-acid amide hydrolase 1 (Rattus norvegicus, UniProt P97612)
T1 sequence (P97612 whole entry): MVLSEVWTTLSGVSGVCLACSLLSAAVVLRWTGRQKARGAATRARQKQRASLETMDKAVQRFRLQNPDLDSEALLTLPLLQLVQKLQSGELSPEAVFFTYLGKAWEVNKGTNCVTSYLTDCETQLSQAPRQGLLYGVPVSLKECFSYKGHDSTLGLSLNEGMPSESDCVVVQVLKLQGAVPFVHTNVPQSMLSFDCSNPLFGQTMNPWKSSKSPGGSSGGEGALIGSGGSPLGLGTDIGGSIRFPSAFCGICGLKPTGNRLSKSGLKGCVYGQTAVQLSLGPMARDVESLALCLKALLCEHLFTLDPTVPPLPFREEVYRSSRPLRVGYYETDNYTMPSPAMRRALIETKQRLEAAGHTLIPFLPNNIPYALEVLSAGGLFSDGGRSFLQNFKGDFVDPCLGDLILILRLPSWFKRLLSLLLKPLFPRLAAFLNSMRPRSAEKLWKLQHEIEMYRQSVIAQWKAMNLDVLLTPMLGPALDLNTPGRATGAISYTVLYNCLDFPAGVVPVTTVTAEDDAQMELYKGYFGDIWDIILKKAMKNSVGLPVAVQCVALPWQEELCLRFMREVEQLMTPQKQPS
Assay: Inhibition of rat FAAH expressed in E. coli assessed as [14C]-labeled oleamide to oleic acid conversion

Point of comparison: `O=C(c1ncc(-c2ccccn2)o1)[C@H]1CCc2cc(-c3ccccc3)ccc2C1`, Ki 0.0072 µM. Against it:
- O=C(c1nnc(-c2ccccn2)o1)[C@H]1CCc2cc(Oc3ccccc3)ccc2C1 — 7.2-fold lower, 0.001 µM
- N#Cc1cnc(C(=O)[C@@H]2CCc3cc(Oc4ccccc4)ccc3C2)o1 — 7.5-fold higher, 0.054 µM
- O=C(c1ncc(-c2ccccn2)o1)[C@@H]1Cc2ccc(OCc3ccccc3)cc2C1 — 15-fold higher, 0.11 µM
- O=C(O)c1cccc(-c2cnc(C(=O)[C@@H]3CCc4cc(Oc5ccccc5)ccc4C3)o2)n1 — 31-fold higher, 0.22 µM
- O=C(c1ncc(-c2ccccn2)o1)[C@@H]1Cc2ccc(-c3ccccc3)cc2C1 — 83-fold higher, 0.6 µM
- O=C(O)c1cccc(-c2cnc(C(=O)[C@H]3Cc4ccc(OCc5ccccc5)cc4C3)o2)n1 — 7.1-fold higher, 0.051 µM
- O=C(O)c1cccc(-c2cnc(C(=O)[C@H]3CCc4cc(-c5ccccc5)ccc4C3)o2)n1 — 5.4-fold higher, 0.039 µM
- N#Cc1cnc(C(=O)[C@@H]2CCc3cc(-c4ccccc4)ccc3C2)o1 — 8.6-fold higher, 0.062 µM
- COC(=O)c1cccc(-c2cnc(C(=O)[C@@H]3Cc4ccc(Oc5ccccc5)cc4C3)o2)n1 — 110-fold higher, 0.79 µM
- O=C(O)c1cccc(-c2cnc(C(=O)[C@@H]3Cc4ccc(Oc5ccccc5)cc4C3)o2)n1 — 76-fold higher, 0.55 µM
- N#Cc1cnc(C(=O)[C@H]2CCc3cc(Oc4ccccc4)ccc3C2)o1 — 5.5-fold lower, 0.0013 µM
- O=C(c1ncco1)[C@H]1CCc2cc(OCc3ccccc3)ccc2C1 — within 1.5-fold, 0.0061 µM
- O=C(c1ncc(-c2ccccn2)o1)[C@@H]1CCc2ccccc2C1 — 440-fold higher, 3.2 µM
- COC(=O)c1cnc(C(=O)[C@@H]2CCc3cc(-c4ccccc4)ccc3C2)o1 — 190-fold higher, 1.4 µM
- O=C(c1ncc(-c2ccccn2)o1)[C@@H]1CCc2cc(OCc3ccccc3)ccc2C1 — 42-fold higher, 0.3 µM
- O=C(c1ncc(-c2ccccn2)o1)[C@@H]1Cc2ccc(Oc3ccccc3)cc2C1 — 5.8-fold higher, 0.042 µM
- O=C(c1ncc(-c2ccccn2)o1)[C@H]1Cc2ccc(OCc3ccccc3)cc2C1 — 5.1-fold lower, 0.0014 µM
- COC(=O)c1cccc(-c2cnc(C(=O)[C@H]3CCc4cc(OCc5ccccc5)ccc4C3)o2)n1 — 2.5-fold higher, 0.018 µM
- O=C(c1ncco1)[C@@H]1CCc2ccccc2C1 — 1700-fold higher, 12 µM
- O=C(c1ncc(-c2ccccn2)o1)[C@H]1Cc2ccc(-c3ccccc3)cc2C1 — 3.8-fold lower, 0.0019 µM
- O=C(c1nnco1)[C@@H]1CCc2cc(Oc3ccccc3)ccc2C1 — 5.1-fold lower, 0.0014 µM
- COC(=O)c1cccc(-c2cnc(C(=O)[C@H]3CCc4cc(Oc5ccccc5)ccc4C3)o2)n1 — 3.3-fold lower, 0.0022 µM
- O=C(c1ncc(-c2ccccn2)o1)[C@H]1Cc2ccc(Oc3ccccc3)cc2C1 — 3.4-fold lower, 0.0021 µM
- O=C(c1ncc(I)o1)C1CCc2cc(OCc3ccccc3)ccc2C1 (racemic) — within 1.5-fold, 0.008 µM
- COC(=O)c1cccc(-c2cnc(C(=O)C3Cc4ccc(-c5ccccc5)cc4C3)o2)n1 (racemic) — within 1.5-fold, 0.0062 µM
- N#Cc1cnc(C(=O)[C@H]2CCc3cc(-c4ccccc4)ccc3C2)o1 — 2.1-fold lower, 0.0034 µM
- COC(=O)c1nnc(C(=O)[C@@H]2CCc3cc(Oc4ccccc4)ccc3C2)o1 — 4.5-fold lower, 0.0016 µM
- COC(=O)c1cnc(C(=O)[C@H]2CCc3cc(Oc4ccccc4)ccc3C2)o1 — within 1.5-fold, 0.0054 µM
- COC(=O)c1cnc(C(=O)[C@H]2CCc3cc(OCc4ccccc4)ccc3C2)o1 — 2.5-fold lower, 0.0029 µM
- O=C(c1ncco1)[C@@H]1CCc2cc(Oc3ccccc3)ccc2C1 — 57-fold higher, 0.41 µM
- O=C(c1ncco1)[C@H]1Cc2ccc(Oc3ccccc3)cc2C1 — within 1.5-fold, 0.01 µM
- O=C(c1ncco1)[C@H]1CCc2ccccc2C1 — 710-fold higher, 5.1 µM
- O=C(c1ncc(-c2ccccn2)o1)[C@@H]1CCc2cc(Oc3ccccc3)ccc2C1 — 40-fold higher, 0.29 µM
- N#Cc1cnc(C(=O)[C@@H]2CCc3cc(OCc4ccccc4)ccc3C2)o1 — 17-fold higher, 0.12 µM
- O=C(c1ncc(-c2ccccn2)o1)[C@@H]1CCc2cc(-c3ccccc3)ccc2C1 — 33-fold higher, 0.24 µM
- COC(=O)c1cccc(-c2cnc(C(=O)[C@H]3Cc4ccc(OCc5ccccc5)cc4C3)o2)n1 — within 1.5-fold, 0.0058 µM
- COC(=O)c1nnc(C(=O)[C@H]2CCc3cc(Oc4ccccc4)ccc3C2)o1 — 4.8-fold lower, 0.0015 µM
- O=C(c1nnco1)[C@H]1CCc2cc(Oc3ccccc3)ccc2C1 — 14-fold lower, 0.0005 µM
- O=C(c1ncc(I)o1)[C@H]1CCc2cc(OCc3ccccc3)ccc2C1 — 1.8-fold lower, 0.0041 µM
- O=C(c1ncco1)[C@@H]1Cc2ccc(Oc3ccccc3)cc2C1 — 28-fold higher, 0.2 µM
- O=C(O)c1cccc(-c2cnc(C(=O)C3Cc4ccc(-c5ccccc5)cc4C3)o2)n1 (racemic) — 7.9-fold higher, 0.057 µM
- O=C(c1ncco1)[C@H]1Cc2ccc(-c3ccccc3)cc2C1 — 3.8-fold higher, 0.027 µM
- COC(=O)c1cnc(C(=O)[C@H]2CCc3cc(-c4ccccc4)ccc3C2)o1 — 7.6-fold higher, 0.055 µM
- O=C(O)c1cccc(-c2cnc(C(=O)[C@H]3CCc4cc(OCc5ccccc5)ccc4C3)o2)n1 — 4.7-fold higher, 0.034 µM
- O=C(c1ncc(I)o1)[C@@H]1CCc2cc(OCc3ccccc3)ccc2C1 — 97-fold higher, 0.7 µM
- O=C(O)c1cccc(-c2cnc(C(=O)[C@@H]3Cc4ccc(OCc5ccccc5)cc4C3)o2)n1 — 92-fold higher, 0.66 µM
- COC(=O)c1cccc(-c2cnc(C(=O)[C@H]3CCc4cc(-c5ccccc5)ccc4C3)o2)n1 — 3.8-fold higher, 0.027 µM
- O=C(O)c1cccc(-c2cnc(C(=O)[C@@H]3CCc4cc(OCc5ccccc5)ccc4C3)o2)n1 — 100-fold higher, 0.74 µM
- O=C(c1ncc(-c2ccccn2)o1)[C@H]1CCc2cc(OCc3ccccc3)ccc2C1 — 2.2-fold lower, 0.0032 µM
- COC(=O)c1cnc(C(=O)[C@@H]2CCc3cc(Oc4ccccc4)ccc3C2)o1 — 8.2-fold higher, 0.059 µM
- COC(=O)c1cccc(-c2cnc(C(=O)[C@@H]3CCc4cc(OCc5ccccc5)ccc4C3)o2)n1 — 620-fold higher, 4.5 µM
- O=C(c1ncco1)[C@H]1CCc2cc(-c3ccccc3)ccc2C1 — 7.9-fold higher, 0.057 µM
- O=C(O)c1cccc(-c2cnc(C(=O)[C@H]3Cc4ccc(Oc5ccccc5)cc4C3)o2)n1 — 9.9-fold higher, 0.071 µM
- O=C(c1ncco1)[C@@H]1Cc2ccc(-c3ccccc3)cc2C1 — 19-fold higher, 0.14 µM
- COC(=O)c1cccc(-c2cnc(C(=O)[C@@H]3CCc4cc(-c5ccccc5)ccc4C3)o2)n1 — 97-fold higher, 0.7 µM
- O=C(c1ncco1)[C@@H]1CCc2cc(-c3ccccc3)ccc2C1 — 64-fold higher, 0.46 µM
- COC(=O)c1cnc(C(=O)[C@@H]2CCc3cc(OCc4ccccc4)ccc3C2)o1 — 7.4-fold higher, 0.053 µM
- O=C(c1ncco1)[C@H]1CCc2cc(Oc3ccccc3)ccc2C1 — 3.3-fold lower, 0.0022 µM
- O=C(c1nnc(-c2ccccn2)o1)[C@@H]1CCc2cc(Oc3ccccc3)ccc2C1 — within 1.5-fold, 0.0063 µM
- O=C(O)c1cccc(-c2cnc(C(=O)[C@@H]3CCc4cc(-c5ccccc5)ccc4C3)o2)n1 — 69-fold higher, 0.5 µM
- O=C(c1ncco1)[C@@H]1CCc2cc(OCc3ccccc3)ccc2C1 — 12-fold higher, 0.087 µM
- COC(=O)c1cccc(-c2cnc(C(=O)[C@@H]3Cc4ccc(OCc5ccccc5)cc4C3)o2)n1 — 18-fold higher, 0.13 µM
- COC(=O)c1cccc(-c2cnc(C(=O)[C@H]3Cc4ccc(Oc5ccccc5)cc4C3)o2)n1 — 14-fold higher, 0.098 µM
- COC(=O)c1cccc(-c2cnc(C(=O)[C@@H]3CCc4cc(Oc5ccccc5)ccc4C3)o2)n1 — 120-fold higher, 0.87 µM
- O=C(c1ncc(-c2ccccn2)o1)[C@H]1CCc2ccccc2C1 — 60-fold higher, 0.43 µM
- N#Cc1cnc(C(=O)[C@H]2CCc3cc(OCc4ccccc4)ccc3C2)o1 — 2.2-fold lower, 0.0032 µM
